Experimental data: ChEMBL document CHEMBL1138555, “N-acylated and N,N'-diacylated imidazolidine-2-thione derivatives and N,N'-diacylated tetrahydropyrimidine-2(1H)-thione analogues: synthesis and antiproliferative activity” (Eur J Med Chem, 2009)

Assays:
SK-MEL-28 = assay: Growth inhibition of human SK-MEL-28 cells after 48 hrs by sulforhodamine B assay; format: functional; details: SK-MEL-28, 48 h
How it was run: (§1)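 NCI screen panel. Five 10-fold concentrations from 10^-4 to 10^-8 M. Exposure for the last 48 h of a 72 h incubation. Growth estimated by sulforhodamine B protein assay. GI50 is the concentration giving 50% growth inhibition. Where that level was not reached or was exceeded, the value is given as above or below the highest or lowest concentration tested.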

SK-OV-3 = assay: Growth inhibition of human SKOV3 cells after 48 hrs by sulforhodamine B assay; format: functional; details: SK-OV-3, 48 h; how it was run: as §1
EKVX = assay: Growth inhibition of human EKVX cells after 48 hrs by sulforhodamine B assay; format: functional; how it was run: as §1
TK-10 = assay: Growth inhibition of human TK10 cells after 48 hrs by sulforhodamine B assay; format: functional; details: TK-10, 48 h
How it was run: (§2)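 NCI in vitro panel screen. Compounds tested at five 10-fold dilutions, 10^-4 to 10^-8 M. Cells in 96-well plates were exposed for the last 48 h of a 72 h incubation. Viability/growth was read by sulforhodamine B protein assay. GI50 is the concentration giving 50% growth inhibition. Values beyond the tested range are reported as greater or less than the maximum or minimum concentration.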

Malme-3M = assay: Growth inhibition of human MALME-3M cells after 48 hrs by sulforhodamine B assay; format: functional; how it was run: as §1
MOLT-4 = assay: Growth inhibition of human MOLT4 cells after 48 hrs by sulforhodamine B assay; format: functional; details: MOLT-4, 48 h; how it was run: as §1
CAKI-1 = assay: Growth inhibition of human Caki1 cells after 48 hrs by sulforhodamine B assay; format: functional; details: CAKI-1, 48 h; how it was run: as §1
HOP-92 = assay: Growth inhibition of human HOP92 cells after 48 hrs by sulforhodamine B assay; format: functional; details: HOP-92, 48 h; how it was run: as §1
UO-31 = assay: Growth inhibition of human UO31 cells after 48 hrs by sulforhodamine B assay; format: functional; details: UO-31, 48 h; how it was run: as §2
HCT-116 = assay: Growth inhibition of human HCT116 cells after 48 hrs by sulforhodamine B assay; format: functional; details: HCT-116, 48 h; how it was run: as §1
NCI-H322M = assay: Growth inhibition of human NCI-H322M cells after 48 hrs by sulforhodamine B assay; format: functional; how it was run: as §1
IGROV-1 = assay: Growth inhibition of human IGROV1 cells after 48 hrs by sulforhodamine B assay; format: functional; details: IGROV-1, 48 h; how it was run: as §1
SW-620 = assay: Growth inhibition of human SW620 cells after 48 hrs by sulforhodamine B assay; format: functional; details: SW-620, 48 h; how it was run: as §2
[1] = Growth inhibition of human […] cells after 48 hrs by sulforhodamine B assay; format: functional; how it was run: as §1
K562 = assay: Growth inhibition of human K562 cells after 48 hrs by sulforhodamine B assay; format: functional; details: K562, 48 h; how it was run: as §1
HOP-62 = assay: Growth inhibition of human HOP62 cells after 48 hrs by sulforhodamine B assay; format: functional; details: HOP-62, 48 h; how it was run: as §1
NCI-H23 = assay: Growth inhibition of human NCI-H23 cells after 48 hrs by sulforhodamine B assay; format: functional; details: NCI-H23, 48 h; how it was run: as §1
786-0 = assay: Growth inhibition of human 786-0 cells after 48 hrs by sulforhodamine B assay; format: functional; details: 786-0, 48 h; how it was run: as §1
MDA-MB-435 = assay: Growth inhibition of human MDA-MB-435 cells after 48 hrs by sulforhodamine B assay; format: functional; details: MDA-MB-435, 48 h; how it was run: as §1
M14 = assay: Growth inhibition of human M14 cells after 48 hrs by sulforhodamine B assay; format: functional; details: M14, 48 h; how it was run: as §1
RXF 393 = assay: Growth inhibition of human RXF393 cells after 48 hrs by sulforhodamine B assay; format: functional; details: RXF 393, 48 h; how it was run: as §1
UACC-62 = assay: Growth inhibition of human UACC62 cells after 48 hrs by sulforhodamine B assay; format: functional; details: UACC-62, 48 h; how it was run: as §2
A549 = assay: Growth inhibition of human A549 cells after 48 hrs by sulforhodamine B assay; format: functional; details: A549, 48 h; how it was run: as §1
SNB-75 = assay: Growth inhibition of human SNB75 cells after 48 hrs by sulforhodamine B assay; format: functional; details: SNB-75, 48 h; how it was run: as §2
HL-60(TB) = assay: Growth inhibition of human HL-60(TB) cells after 48 hrs by sulforhodamine B assay; format: functional; details: HL-60, 48 h
How it was run: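 NCI 60-cell-line screen protocol: cells exposed to compound at five 10-fold dilutions from 10^-4 to 10^-8 M for the last 48 h of a 72 h incubation. Sulforhodamine B protein assay estimated viability/growth. GI50 (50% growth inhibition) derived; where not reached or exceeded, reported as greater or less than the highest or lowest concentration tested.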

OVCAR-8 = assay: Growth inhibition of human OVCAR8 cells after 48 hrs by sulforhodamine B assay; format: functional; details: OVCAR-8, 48 h; how it was run: as §1
U-251 = assay: Growth inhibition of human U251 cells after 48 hrs by sulforhodamine B assay; format: functional; details: U-251, 48 h; how it was run: as §2
KM12 = assay: Growth inhibition of human KM12 cells after 48 hrs by sulforhodamine B assay; format: functional; details: KM12, 48 h; how it was run: as §1
NCI/ADR-RES = assay: Growth inhibition of human NCI/ADR-RES cells after 48 hrs by sulforhodamine B assay; format: functional; how it was run: as §1
MDA-MB-231 = assay: Growth inhibition of human MDA-MB-231 cells after 48 hrs by sulforhodamine B assay; format: functional; details: MDA-MB-231, 48 h; how it was run: as §1
COLO 205 = assay: Growth inhibition of human COLO205 cells after 48 hrs by sulforhodamine B assay; format: functional; details: COLO 205, 48 h; how it was run: as §1
SK-MEL-2 = assay: Growth inhibition of human SK-MEL-2 cells after 48 hrs by sulforhodamine B assay; format: functional; details: SK-MEL-2, 48 h; how it was run: as §1
SF-295 = assay: Growth inhibition of human SF295 cells after 48 hrs by sulforhodamine B assay; format: functional; details: SF-295, 48 h; how it was run: as §1
SK-MEL-5 = assay: Growth inhibition of human SK-MEL-5 cells after 48 hrs by sulforhodamine B assay; format: functional; details: SK-MEL-5, 48 h; how it was run: as §1
HT-29 = assay: Growth inhibition of human HT-29 cells after 48 hrs by sulforhodamine B assay; format: functional; details: HT-29, 48 h; how it was run: as §1
PC-3 = assay: Growth inhibition of human PC3 cells after 48 hrs by sulforhodamine B assay; format: functional; details: PC-3, 48 h; how it was run: as §1
SR = assay: Growth inhibition of human SR cells after 48 hrs by sulforhodamine B assay; format: functional; how it was run: as §2
SF-268 = assay: Growth inhibition of human SF268 cells after 48 hrs by sulforhodamine B assay; format: functional; details: SF-268, 48 h; how it was run: as §1
HCT-15 = assay: Growth inhibition of human HCT15 cells after 48 hrs by sulforhodamine B assay; format: functional; details: HCT-15, 48 h; how it was run: as §1
OVCAR-3 = assay: Growth inhibition of human OVCAR-3 cells after 48 hrs by sulforhodamine B assay; format: functional; details: OVCAR-3, 48 h; how it was run: as §1
NCI-H460 = assay: Growth inhibition of human NCI-H460 cells after 48 hrs by sulforhodamine B assay; format: functional; details: NCI-H460, 48 h; how it was run: as §1
ACHN = assay: Growth inhibition of human ACHN cells after 48 hrs by sulforhodamine B assay; format: functional; how it was run: as §1
SN12C = assay: Growth inhibition of human SN12C cells after 48 hrs by sulforhodamine B assay; format: functional; how it was run: as §2
T47D = assay: Growth inhibition of human T47D cells after 48 hrs by sulforhodamine B assay; format: functional; how it was run: as §2
MT4 = assay: Antiproliferative activity against human MT4 cells assessed as reduction of growth by MTT assay; format: functional, cell-based
How it was run: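 MT-4 lymphoblastoid T cells (ATCC) in RPMI 1640 with 10% FCS, penicillin/streptomycin, checked for mycoplasma. 1 × 10⁴ mock-infected cells per well with serial dilutions from a 100 mM DMSO stock. Incubated 4 days at 37 °C, viable cells counted by MTT. IC50 versus untreated controls by linear regression. Mean of three separate experiments.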

LOX IMVI = assay: Growth inhibition of human LOXIMVI cells after 48 hrs by sulforhodamine B assay; format: functional; how it was run: as §1
BT-549 = assay: Growth inhibition of human BT549 cells after 48 hrs by sulforhodamine B assay; format: functional; details: BT-549, 48 h; how it was run: as §1
SNB-19 = assay: Growth inhibition of human SNB19 cells after 48 hrs by sulforhodamine B assay; format: functional; details: SNB-19, 48 h; how it was run: as §2
OVCAR-4 = assay: Growth inhibition of human OVCAR4 cells after 48 hrs by sulforhodamine B assay; format: functional; details: OVCAR-4, 48 h; how it was run: as §1
UACC-257 = assay: Growth inhibition of human UACC257 cells after 48 hrs by sulforhodamine B assay; format: functional; details: UACC-257, 48 h; how it was run: as §2

SMILES: CC(=O)C(=CN1CCN(C(=O)c2ccco2)C1=S)C(C)=O
- GI50 (SK-MEL-28): 3.9 µM
- GI50 (SK-OV-3): 20 µM
- GI50 (EKVX): 11.2 µM
- GI50 (TK-10): 4.2 µM
- GI50 (Malme-3M): 20.7 µM
- GI50 (MOLT-4): 8.2 µM
- GI50 (CAKI-1): 5.2 µM
- GI50 (HOP-92): 11.7 µM
- GI50 (UO-31): 2.9 µM
- GI50 (HCT-116): 4.1 µM
- GI50 (NCI-H322M): 4.7 µM
- GI50 (IGROV-1): 3.6 µM
- GI50 (SW-620): 14.6 µM
- GI50 [1]: 2.7 µM
- GI50 (K562): 38.4 µM
- GI50 (HOP-62): 22 µM
- GI50 (NCI-H23): 16.4 µM
- GI50 (786-0): 5.3 µM
- GI50 (MDA-MB-435): 12.6 µM
- GI50 (M14): 4 µM
- GI50 (RXF 393): 1.8 µM
- GI50 (UACC-62): 5.5 µM
- GI50 (A549): 11.2 µM
- GI50 (SNB-75): 9 µM
- GI50 (HL-60(TB)): 5.8 µM
- GI50 (OVCAR-8): 8.2 µM
- GI50 (U-251): 4.8 µM
- GI50 (KM12): 2.8 µM
- GI50 (NCI/ADR-RES): 23.2 µM
- GI50 (MDA-MB-231): 2.6 µM
- GI50 (COLO 205): 23.4 µM
- GI50 (SK-MEL-2): 3.3 µM
- GI50 (SF-295): 21.7 µM
- GI50 (SK-MEL-5): 16.6 µM
- GI50 (HT-29): 17.1 µM
- GI50 (PC-3): 4.8 µM
- GI50 (SR): 2.3 µM
- GI50 (SF-268): 2.6 µM
- GI50 (HCT-15): 2.2 µM
- GI50 (OVCAR-3): 11.4 µM
- GI50 (NCI-H460): 1.5 µM
- GI50 (ACHN): 2.9 µM
- GI50 (SN12C): 2.6 µM
- GI50 (T47D): 3.7 µM
- IC50 (MT4): 4 µM
- GI50 (LOX IMVI): 2.1 µM
- GI50 (BT-549): 14 µM
- GI50 (SNB-19): 30.1 µM
- GI50 (OVCAR-4): 10.6 µM
- GI50 (UACC-257): 2.5 µM
